Article PMC7451071 (MedChemComm, 2019)
“Also recorded” adds a separate entry of the source.

How the values were obtained:
AT2 receptor [1] = details: cited from earlier work; for Induction of neurite outgrowth: NG108-15 cells
p42/p44mapk pathway = details: cited from earlier work
AT2 receptor [2] = molecular target: T1, AT2 receptor (Sus scrofa, UniProt A0A4X1W622); assay: AT2 receptor binding, displacement of [125I]Ang II from pig uterus; details: versus compound 3
T1 sequence (A0A4X1W622 1-362): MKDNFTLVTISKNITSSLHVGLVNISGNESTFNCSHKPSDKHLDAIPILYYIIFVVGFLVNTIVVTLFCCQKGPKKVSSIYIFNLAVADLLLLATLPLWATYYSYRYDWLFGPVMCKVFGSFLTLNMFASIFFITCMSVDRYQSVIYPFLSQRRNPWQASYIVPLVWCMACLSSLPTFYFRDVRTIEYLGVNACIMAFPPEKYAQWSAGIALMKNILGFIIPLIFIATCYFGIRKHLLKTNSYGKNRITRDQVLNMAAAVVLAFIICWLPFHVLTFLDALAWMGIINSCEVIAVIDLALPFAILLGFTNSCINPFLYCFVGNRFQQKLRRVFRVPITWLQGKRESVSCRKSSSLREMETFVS

AT2 receptor [3] = assay: Neurite outgrowth assay in NG108-15 cells; format: cell-based; details: for Function (10 nM): three days, alone, with 10 μM PD 123319 or 100 nM Ang II
Outline: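 NG108-15 cells (passages 18–25; DMEM, 10% FBS, HAT, gentamycin; 37 °C, 7% CO2) plated at 3.6 × 10^4 cells/35 mm dish. They were treated once daily for three days from 24 h post-plating with 10 nM test compound (some also 100 nM). Test compound was added alone or 30 min before 100 nM Ang II; 10 μM PD 123319 was given 30 min before agonist. On day 4, phase-contrast micrographs were scored as % of ≥400 cells bearing a neurite longer than the cell body. Duplicates, three independent experiments, mean ± SEM, two-way ANOVA.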

AT2 receptor [4] = details: AT2R antagonist; cited from earlier work

## CC(C)(C)c1cc(C=C(C#N)C(N)=S)cc(C(C)(C)C)c1O [AG879, α-cyano-(3,5-di-t-butyl-4-hydroxy)thiocinnamide]
AT2 receptor [1]
  Effect on neurite outgrowth (inhibition): total
p42/p44mapk pathway
  Inhibition of the p42/p44mapk pathway: only partially inhibits

## CCCCOC(=O)NS(=O)(=O)c1ccc2c(c1-c1ccc(Cn3ccnc3)cc1)CCC2C(C)C (centres unmarked) [Compound 7a, N-(Butoxycarbonyl)-4-[4-(imidazol-1-yl)-methylphenyl]-1-isopropylindan-5-sulfonamide]
AT2 receptor [2]
  Loss in affinity compared to non rigidified analogue 3: ~200 times
AT2 receptor [3]; 10 nM, NG108-15 cells
  Degree of neurite outgrowth induced: highest degree of neurite outgrowth among this set of compounds
  Function (10 nM): strong agonistic effect; also recorded: Agonist

## CCCCOC(=O)NS(=O)(=O)c1ccc2c(c1-c1ccc(Cn3ccnc3)cc1)CCC2C(C)C (centres unmarked) [Compound 7b, N-(Butoxycarbonyl)-4-[4-(imidazol-1-yl)-methylphenyl]-1-isopropylindan-5-sulfonamide]
AT2 receptor [3]; 10 nM, NG108-15 cells
  Function (10 nM): antagonism; also recorded: Antagonist

## CCCCOC(=O)NS(=O)(=O)c1ccc2c(c1-c1cccc(Cn3ccnc3)c1)CCC2C(C)C (centres unmarked) [Compound 8a, N-(Butoxycarbonyl)-4-[3-(imidazol-1-yl)-methylphenyl]-1-isopropylindan-5-sulfonamide]
AT2 receptor [3]; 10 nM, NG108-15 cells
  Function (10 nM): Antagonist

## CCCCOC(=O)NS(=O)(=O)c1ccc2c(c1-c1cccc(Cn3ccnc3)c1)CCC2C(C)C (centres unmarked) [Compound 8b, N-(Butoxycarbonyl)-4-[3-(imidazol-1-yl)-methylphenyl]-1-isopropylindan-5-sulfonamide]
AT2 receptor [3]; 10 nM, NG108-15 cells
  Function (10 nM): Antagonist

## CCCCOC(=O)NS(=O)(=O)c1cc2c(cc1-c1ccc(Cn3ccnc3)cc1)CCC2C(C)C (centres unmarked) [Compound 9a, N-(Butoxycarbonyl)-5-[4-(imidazol-1-yl)-methylphenyl]-1-isopropylindan-6-sulfonamide]
AT2 receptor [3]; 10 nM, NG108-15 cells
  Function (10 nM): agonistic properties; also recorded: Agonist

## CCCCOC(=O)NS(=O)(=O)c1cc2c(cc1-c1ccc(Cn3ccnc3)cc1)CCC2C(C)C (centres unmarked) [Compound 9b, N-(Butoxycarbonyl)-5-[4-(imidazol-1-yl)-methylphenyl]-1-isopropylindan-6-sulfonamide]
AT2 receptor [3]; 10 nM, NG108-15 cells
  Function (10 nM): agonistic properties; also recorded: Agonist

## CCCCOC(=O)NS(=O)(=O)c1cc2c(cc1-c1cccc(Cn3ccnc3)c1)CCC2C(C)C (centres unmarked) [Compound 10a, N-(Butoxycarbonyl)-5-[3-(imidazol-1-yl)-methylphenyl]-1-isopropylindan-6-sulfonamide]
AT2 receptor [3]; 10 nM, NG108-15 cells
  Function (10 nM): Antagonist

## CCCCOC(=O)NS(=O)(=O)c1cc2c(cc1-c1cccc(Cn3ccnc3)c1)CCC2C(C)C (centres unmarked) [Compound 10b, N-(Butoxycarbonyl)-5-[3-(imidazol-1-yl)-methylphenyl]-1-isopropylindan-6-sulfonamide]
AT2 receptor [3]; 10 nM, NG108-15 cells
  Function (10 nM): agonistic effect; also recorded: Agonist

## Cc1cc(Cn2cnc3c2C[C@@H](C(=O)O)N(C(=O)C(c2ccccc2)c2ccccc2)C3)ccc1N(C)C [PD 123319, reference compound]
AT2 receptor [3]; 10 μM PD 123319 co-incubated with agonists
  Effect of co-incubation on induced neurite outgrowth: reduced the induced neurite outgrowth
AT2 receptor [3]; PD 123319 alone, data not shown
  Morphology on treatment alone: did not alter the morphology compared to untreated cells
AT2 receptor [4]
  IC50: 34 nM

## Ang II: hypertensive octapeptide angiotensin II
AT2 receptor [1]
  Induction of neurite outgrowth: induces neurite outgrowth

## Nα-nicotinoyl-Tyr-(Nα-Cbz-Arg)-Lys-His-Pro-Ile [CGP-42112]
AT2 receptor [1]
  Induction of neurite outgrowth: induces neurite outgrowth
